Active and inactive are the calls of the source. The calls are words filed in the database; no cut-off is given here.
Legend:
[1] = Selectivity index, ratio of CC50 for human Daudi cells to EC50 for Epstein-Barr virus; type: functional
[2] = system: Human gammaherpesvirus 4; test: Antiviral activity against Epstein-Barr virus infected in human H1 cells by DNA hybridization assay; type: functional, organism-based; settings: human gammaherpesvirus 4, H1
[3] = system: Human gammaherpesvirus 4; test: Antiviral activity against Epstein-Barr virus infected in human daudi cells by viral capsid immunofluorescence ELISA; type: functional, organism-based; settings: human gammaherpesvirus 4, Daudi
[4] = system: Human gammaherpesvirus 4; test: Antiviral activity against Epstein-Barr virus infected in human daudi cells by DNA hybridization assay; type: functional, organism-based; settings: human gammaherpesvirus 4, Daudi
[5] = Cytotoxicity against human Daudi cells by DNA hybridization assay; type: cell-based
[6] = system: Human gammaherpesvirus 4; test: Antiviral activity against Epstein-Barr virus infected in human akata cells; type: functional, organism-based; settings: human gammaherpesvirus 4, Akata
Outline: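 Akata cells kept in RPMI 1640 with 10% fetal bovine serum, L-glutamine, penicillin and gentamicin at 37 °C, 5% CO2. Lytic infection induced in latently infected cells with F(ab')2 goat anti-human IgG. Total DNA purified; EBV genome copies quantified by real-time TaqMan PCR (900 nM primers, 200 nM probe).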

[7] = Cytotoxicity against human akata cells by DNA hybridization assay; type: cell-based
Outline: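 Latently infected Akata cells grown in RPMI 1640 with 10% fetal bovine serum, L-glutamine, penicillin and gentamicin at 37 °C in humidified 5% CO2.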

[8] = system: Hepatitis C virus; test: Antiviral activity against Hepatitis C virus infected in human Huh7 AVA5 cells by replicon assay; type: functional, organism-based, Hepacivirus hominis; settings: Huh-7
Outline: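 HCV subgenomic CON1 genotype 1b replicon line AVA5 (Huh7), sub-confluent cultures. Compound added daily in fresh medium for 3 days. Assessed 24 h after last dose: intracellular HCV RNA by blot hybridization for EC50; cytotoxicity (CC50) by neutral red dye uptake.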

[9] = system: Human betaherpesvirus 5; test: Antiviral activity against Human cytomegalovirus AD169 infected in HFF cells by plaque reduction assay; type: functional, organism-based
[10] = system: Human betaherpesvirus 5; test: Antiviral activity against Human cytomegalovirus Towne infected in HFF cells by plaque reduction assay; type: functional, organism-based; settings: Human betaherpesvirus 5, Towne
[11] = Cytotoxicity against HFF cells; type: cell-based; settings: human
[12] = Cytotoxicity against human Huh7 AVA5 cells; type: cell-based, Huh-7
Outline: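 AVA5 replicon cells (Huh7 carrying subgenomic CON1 HCV, genotype 1b) kept as sub-confluent cultures. Compound given daily in fresh medium for 3 days. Viability was read by neutral red dye uptake 24 h after the last dose.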

[13] = Selectivity index, ratio of CC50 for human akata cells to EC50 for Epstein-Barr virus; type: functional

Structure (SMILES) | Selectivity index [1] | EC50 [4] | CC50 [5] | EC50 [6] | CC50 [7] | other results
Nc1ncnc2c1ncn2/C=C1\CC1(F)CO (stereo not drawn) | >1.25 | 167 µM | > 209 µM | – | – | EC50 [2]: 3.6 µM; EC50 [3]: 2.3 µM
Nc1ncnc2c1ncn2/C=C1/CC1(F)CO (stereo not drawn) | >31.3 | 6.8 µM | > 213 µM | – | – | –
Nc1nc2c(ncn2/C=C2\CC2(CO)CF)c(=O)[nH]1 (stereo not drawn) | – | – | – | 3.2 µM | 64.1 µM | –
Nc1nc2c(ncn2/C=C2\CC2(F)CO)c(=O)[nH]1 (stereo not drawn) | >6.8 | 29.1 µM | > 199 µM | – | – | EC50 [3]: < 0.32 µM
Nc1nc2c(ncn2/C=C2/CC2(CO)CF)c(=O)[nH]1 (stereo not drawn) | – | – | – | 7.5 µM | 59.7 µM | –
Nc1ncnc2c1ncn2/C=C1/CC1(CO)CF (stereo not drawn) | – | – | – | 0.5 µM | 55.7 µM | EC50 [8]: 6.5 µM; Activity [9]: inactive; EC50 [10]: 46 µM; CC50 [11]: > 100 µM; CC50 [12]: 11 µM
Nc1nc2c(ncn2/C=C2/CC2(F)CO)c(=O)[nH]1 (stereo not drawn) | >24.9 | 8 µM | > 199 µM | – | – | –
Nc1nc2c(ncn2COCCO)c(=O)[nH]1 [ACYCLOVIR] | – | – | – | 1.7 µM | – | –
Nc1ncnc2c1ncn2/C=C1\CC1(CO)CF (stereo not drawn) | – | – | – | 3.4 µM | 53.6 µM | –
Nc1nc2c(ncn2/C=C2/CC2(CO)CO)c(=O)[nH]1 [FILOCICLOVIR] | – | – | – | – | > 100 µM | Selectivity index [13]: > 40
Nc1nc2c(ncn2COC(CO)CO)c(=O)[nH]1 [GANCICLOVIR] | – | – | – | – | – | EC50 [10]: 2.5 µM; CC50 [11]: > 100 µM

Source: ChEMBL document CHEMBL1144038, “Fluorinated methylenecyclopropane analogues of nucleosides. Synthesis and antiviral activity of (Z)- and (E)-9-{[(2-fluoromethyl-2-hydroxymethyl)-cyclopropylidene]methyl}adenine and -guanine” (Bioorg Med Chem, 2008)
